Test results taken from ChEMBL document CHEMBL1122934, “Angiotensin-converting enzyme inhibitors. New orally active antihypertensive (mercaptoalkanoyl)- and [(acylthio)alkanoyl]glycine derivatives” (J Med Chem, 1985).

How the values were obtained:
[1] = target: T1, Angiotensin-converting enzyme (Oryctolagus cuniculus, UniProt P12822); experiment: In vitro inhibitory activity against rabbit lung Angiotensin I converting enzyme at pH 8.3
T1 sequence (P12822 whole entry): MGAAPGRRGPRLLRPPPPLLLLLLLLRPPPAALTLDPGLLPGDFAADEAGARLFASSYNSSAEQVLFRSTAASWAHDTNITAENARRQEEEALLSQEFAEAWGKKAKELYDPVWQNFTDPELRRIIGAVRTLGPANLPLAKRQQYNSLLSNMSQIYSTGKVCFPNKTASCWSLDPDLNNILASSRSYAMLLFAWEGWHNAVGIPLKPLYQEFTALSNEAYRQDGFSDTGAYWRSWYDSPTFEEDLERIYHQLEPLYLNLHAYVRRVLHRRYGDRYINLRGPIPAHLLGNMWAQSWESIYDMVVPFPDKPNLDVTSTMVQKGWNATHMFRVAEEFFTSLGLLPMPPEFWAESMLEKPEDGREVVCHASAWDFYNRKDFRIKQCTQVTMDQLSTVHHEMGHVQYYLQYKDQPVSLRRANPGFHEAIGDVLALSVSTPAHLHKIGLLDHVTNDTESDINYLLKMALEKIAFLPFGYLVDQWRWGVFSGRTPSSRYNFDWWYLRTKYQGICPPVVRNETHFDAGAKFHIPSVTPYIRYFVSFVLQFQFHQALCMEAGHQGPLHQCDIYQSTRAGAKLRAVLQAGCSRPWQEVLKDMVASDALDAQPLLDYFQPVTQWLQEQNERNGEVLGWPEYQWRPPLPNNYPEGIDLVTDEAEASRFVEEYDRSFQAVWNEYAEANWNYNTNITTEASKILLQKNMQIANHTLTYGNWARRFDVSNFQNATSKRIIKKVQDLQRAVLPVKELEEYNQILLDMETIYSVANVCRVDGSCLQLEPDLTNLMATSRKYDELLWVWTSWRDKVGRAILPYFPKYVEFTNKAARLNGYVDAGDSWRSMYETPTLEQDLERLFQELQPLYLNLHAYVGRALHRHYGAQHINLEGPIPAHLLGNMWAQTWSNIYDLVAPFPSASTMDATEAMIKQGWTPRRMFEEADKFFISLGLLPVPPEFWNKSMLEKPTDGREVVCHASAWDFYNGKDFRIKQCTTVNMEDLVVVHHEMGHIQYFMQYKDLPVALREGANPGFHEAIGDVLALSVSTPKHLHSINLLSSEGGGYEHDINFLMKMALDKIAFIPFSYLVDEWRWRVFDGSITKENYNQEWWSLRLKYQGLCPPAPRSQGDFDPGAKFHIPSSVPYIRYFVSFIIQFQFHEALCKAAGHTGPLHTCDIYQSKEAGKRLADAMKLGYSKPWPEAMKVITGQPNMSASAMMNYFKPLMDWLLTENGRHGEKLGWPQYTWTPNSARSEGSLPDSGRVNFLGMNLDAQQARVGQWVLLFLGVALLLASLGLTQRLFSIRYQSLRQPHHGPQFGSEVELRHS

[2] = target: T2, Angiotensin-converting enzyme (Rattus norvegicus) (UniProt P47820); experiment: Peroral dose required to inhibit angiotensin I induced vasopressor response in normotensive conscious rats; format: functional
T2 sequence (whole entry): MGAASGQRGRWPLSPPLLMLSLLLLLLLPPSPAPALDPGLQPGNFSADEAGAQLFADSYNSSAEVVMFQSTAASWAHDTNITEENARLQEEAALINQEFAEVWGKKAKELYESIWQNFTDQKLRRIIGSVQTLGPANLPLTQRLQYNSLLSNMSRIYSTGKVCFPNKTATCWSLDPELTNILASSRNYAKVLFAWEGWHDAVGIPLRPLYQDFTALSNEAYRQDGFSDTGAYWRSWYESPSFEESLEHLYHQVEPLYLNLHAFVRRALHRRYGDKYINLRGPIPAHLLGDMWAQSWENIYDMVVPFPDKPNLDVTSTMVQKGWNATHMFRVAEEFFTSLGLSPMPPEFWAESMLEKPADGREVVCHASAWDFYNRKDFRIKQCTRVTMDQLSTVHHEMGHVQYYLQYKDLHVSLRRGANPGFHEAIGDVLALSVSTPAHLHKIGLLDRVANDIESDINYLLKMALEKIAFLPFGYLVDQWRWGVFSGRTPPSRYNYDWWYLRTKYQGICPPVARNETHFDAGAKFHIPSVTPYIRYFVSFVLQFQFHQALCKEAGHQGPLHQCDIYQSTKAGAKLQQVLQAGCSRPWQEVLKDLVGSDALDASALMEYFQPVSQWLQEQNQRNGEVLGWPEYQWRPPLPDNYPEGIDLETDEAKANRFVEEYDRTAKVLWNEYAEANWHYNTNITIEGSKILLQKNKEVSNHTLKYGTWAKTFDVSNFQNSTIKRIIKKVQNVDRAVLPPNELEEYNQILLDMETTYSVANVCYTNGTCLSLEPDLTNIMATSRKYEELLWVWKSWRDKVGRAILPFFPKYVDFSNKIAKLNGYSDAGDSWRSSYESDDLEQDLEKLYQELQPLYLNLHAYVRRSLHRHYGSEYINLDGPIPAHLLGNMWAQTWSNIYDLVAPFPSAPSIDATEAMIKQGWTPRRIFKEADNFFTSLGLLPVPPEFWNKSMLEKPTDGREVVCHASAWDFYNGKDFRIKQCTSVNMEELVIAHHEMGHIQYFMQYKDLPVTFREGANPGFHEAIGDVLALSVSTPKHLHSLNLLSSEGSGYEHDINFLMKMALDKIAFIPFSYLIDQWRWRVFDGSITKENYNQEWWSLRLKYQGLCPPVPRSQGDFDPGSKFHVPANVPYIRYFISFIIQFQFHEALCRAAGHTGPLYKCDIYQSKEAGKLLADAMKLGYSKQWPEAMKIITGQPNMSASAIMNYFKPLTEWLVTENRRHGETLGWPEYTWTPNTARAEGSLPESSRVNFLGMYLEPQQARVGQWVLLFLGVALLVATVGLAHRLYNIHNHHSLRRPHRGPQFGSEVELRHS
In short: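 Male normotensive rats with aortic and vena caval catheters, used ≥6 days later while restrained; angiotensins I and II 0.25 μg/kg iv every 10 min. One oral inhibitor dose in 0.5% gum tragacanth suspension; angiotensin I repeated every 10 min for ≥2 h. Maximum inhibition as % of initial response; ID50 from dose-response plot.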

Canis familiaris = experiment: Peroral dose required to inhibit angiotensin I induced vasopressor response in normotensive conscious dogs; format: functional; details: Canis lupus familiaris, po; read-out: ID50 (the source's name)
In short: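 Six conscious normotensive dogs; pressor response to angiotensin I 0.25 μg/kg iv. Inhibitor given orally at 0.01–1 mg/kg, vehicle 0.3 M KH₂PO₄ buffer, weekly intervals in a three-way crossover with vehicle control.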

Structure (SMILES)	IC50 [1] [nM]	ID50 [2] [mg/kg]	ED50 (Canis familiaris) [mg/kg]
CCN1CCCC1CN(CC(=O)O)C(=O)C(C)CS (centres undefined)	640	–	–
CC(CS)C(=O)N(CC(=O)O)Cc1ccco1 (centres undefined)	170	–	–
CC(=O)SCC(C)C(=O)N(CC(=O)O)C1CCS(=O)(=O)C1 (centres undefined)	280	–	–
C[C@@H](CSC(=O)C(C)(C)C)C(=O)N(CC(=O)O)C1CCCC1	> 100000	25	–
CC(=O)SCC(C)C(=O)N(CC(=O)O)C1Cc2ccccc2C1 (centres undefined)	340	–	–
CC(S)C(=O)NCC(=O)O (centres undefined) [TIOPRONIN]	1900	–	–
CC(CS)C(=O)N(CC(=O)O)CC1CC2CC(C1C)C2(C)C (centres undefined)	440	–	–
CC(CS)C(=O)N(CC(=O)O)C1CCCCCC1 (centres undefined)	–	0.05	–
CSc1cccc(N(CC(=O)O)C(=O)C(C)CSC(C)=O)c1 (centres undefined)	75	–	–
CC(CS)C(=O)N(CC(=O)O)C1CC1 (centres undefined)	30	0.3	–
CC(=O)SCC(C)C(=O)N(CC(=O)O)C(C)C (centres undefined)	5900	–	–
CC(=O)SCC(C)C(=O)N(CC(=O)O)c1ccc(C)cc1 (centres undefined)	130	0.15	–
Cc1ccc(N(CC(=O)O)C(=O)C(C)CS)cc1 (centres undefined)	5	–	–
CC(=O)SCC(C)C(=O)N(CC(=O)O)Cc1cccs1 (centres undefined)	750	–	–
COc1cccc(N(CC(=O)O)C(=O)C(C)CSC(C)=O)c1 (centres undefined)	110	–	–
CC(=O)SCC(C)C(=O)N(CC(=O)O)C1CCC1 (centres undefined)	220	–	–
CC(=O)SCC(C)C(=O)N(C1CC1)C(C)C(=O)O (centres undefined)	220	–	–
CC(=O)SCC(C)C(=O)N(CC(=O)O)c1ccccc1 (centres undefined)	300	0.2	–
CC(=O)SCC(C)C(=O)N(CC(=O)O)C1CC2CCC1C2 (stereo in doubt; 31)	52	–	–
CC(=O)SCC(C)C(=O)N(CC(=O)O)C1CCCC1 (centres undefined)	82	0.15	–
CC(=O)SCC(C)C(=O)N(CC(=O)O)C1CC2CCC1C2 (stereo in doubt; 30) [listing 1 of 2 here]	–	0.06	–

Structure (SMILES)	IC50 [1] [nM]	ID50 [2] [mg/kg]	ED50 (Canis familiaris) [mg/kg]
CCOC(=O)[C@H](CCc1ccccc1)N[C@@H](C)C(=O)N1CCC[C@H]1C(=O)O	–	0.08	0.1
Cc1ccccc1N(CC(=O)O)C(=O)C(C)CS (centres undefined)	120	–	–
CC(=O)SCC(C)C(=O)N(CC(=O)O)C1CC2CCC1C2 (stereo in doubt; 30) [listing 2 of 2 here]	20	–	–
Cc1cc(C)cc(N(CC(=O)O)C(=O)C(C)CS)c1 (centres undefined)	44	–	–
CC(CS)C(=O)N(CC(=O)O)C1CCCC1 (centres undefined)	–	0.15	–
CC(CS)C(=O)N(CC(=O)O)Cc1cccs1 (centres undefined)	55	–	–
CC(CSC(=O)C(C)(C)C)C(=O)N(CC(=O)O)C1CCCC1 (centres undefined)	3700	0.15	–
C#CCN(CC(=O)O)C(=O)C(C)CS (centres undefined)	270	–	–
CC(CS)C(=O)N(CC(=O)O)C1CCS(=O)(=O)C1 (centres undefined)	280	–	–
CCCCc1ccc(N(CC(=O)O)C(=O)C(C)CSC(C)=O)cc1 (centres undefined)	64	–	–
CSCCCN(CC(=O)O)C(=O)C(C)CSC(C)=O (centres undefined)	900	1.5	–
CC(CS)C(=O)N(C1CC1)C(C)C(=O)O (centres undefined)	79	–	–
CC(CS)C(=O)N(CC(=O)O)CC1CCCO1 (centres undefined)	130	–	–
CC(=O)SCC(C)C(=O)N(CC(=O)O)c1ccccc1C (centres undefined)	550	–	–
CC(=O)SCC(C)C(=O)N(CC(=O)O)c1ccc(F)cc1 (centres undefined)	600	–	–
CC(=O)SCC(C)C(=O)N(CC(=O)O)C1CCCCCC1 (centres undefined)	–	0.06	–
CC(CS)C(=O)N(CC(=O)O)C[C@H]1CC2CC(C1C)C2(C)C (some centres undefined)	160	–	–
CC(=O)SCC(C)C(=O)N(CC(=O)O)C1CCC2CC1C2(C)C (centres undefined)	45	–	–
C#CCN(CC(=O)O)C(=O)C(C)CSC(C)=O (centres undefined)	4500	–	–
CC(CS)C(=O)N(CC(=O)O)C1CCCCC1 (centres undefined)	–	0.1	–
Cc1cccc(N(CC(=O)O)C(=O)C(C)CS)c1 (centres undefined)	19	–	–

Structure (SMILES)	IC50 [1] [nM]	ID50 [2] [mg/kg]	ED50 (Canis familiaris) [mg/kg]
CC(CS)C(=O)N(CC(=O)O)C1Cc2ccccc2C1 (centres undefined)	–	0.15	–
CC(=O)SCC(C)C(=O)N(CC(=O)O)Cc1ccco1 (centres undefined)	700	–	–
CC(=O)SCC(C)C(=O)N(CC(=O)O)c1ccc2c(c1)CCC2 (centres undefined)	48	1.5	–
CC(=O)SCC(C)C(=O)N(CC(=O)O)c1cccc(C)c1 (centres undefined)	75	0.15	–
CC(=O)SCC(C)C(=O)N(CC(=O)O)c1cccc(F)c1 (centres undefined)	51	–	–
CC(CS)C(=O)N(CC(=O)O)C1CCC1 (centres undefined)	18	0.3	–
CC(=O)SCC(C)C(=O)N(CC(=O)O)CC1CCCO1 (centres undefined)	1900	–	–
CC(=O)SCC(C)C(=O)N(CC(=O)O)c1cc(C)cc(C)c1 (centres undefined)	44	–	–
CC(=O)SCC(C)C(=O)N(CC(=O)O)CC1CC2CC(C1C)C2(C)C (centres undefined)	85	–	–
CC(=O)SCC(C)C(=O)N(CC(=O)O)C[C@H]1CC2CC(C1C)C2(C)C (some centres undefined)	140	–	–
C[C@H](CSC(=O)C(C)(C)C)C(=O)N(CC(=O)O)C1CCCC1 [PIVOPRIL]	3600	0.058	0.17
CC(=O)SCC(C)C(=O)N(CC(=O)O)C1CCCCC1 (centres undefined)	270	–	–
CC(=O)SCC(C)C(=O)N(CC(=O)O)c1ccc(C(C)C)cc1 (centres undefined)	60	–	–
CC(CS)C(=O)NCC(=O)O (centres undefined)	210	–	–
CC(CS)C(=O)N(CC(=O)O)C(C)C (centres undefined)	72	–	–
CC(CS)C(=O)N(CC(=O)O)C1CC2CCC1C2 (centres undefined)	32	0.1	–
CC(CS)C(=O)N(C)CC(=O)O (centres undefined)	130	–	–
C[C@H](CS)C(=O)N1CCC[C@H]1C(=O)O [CAPTOPRIL]	–	–	0.057
CCN(CC(=O)O)C(=O)C(C)CS (centres undefined)	75	–	–
CC(CSC(=O)CC(C)(C)C)C(=O)N(CC(=O)O)C1CCCC1 (centres undefined)	15000	1.2	–
CC(=O)SCC(C)C(=O)N(CC(=O)O)C1CC1 (centres undefined)	540	0.2	–
